Results as given in ChEMBL document CHEMBL3351948, “Synthesis of gallinamide A analogues as potent falcipain inhibitors and antimalarials” (J Med Chem, 2014).
Active and inactive are the calls of the source. No cut-off for these calls is given here. *1 amine or outer side, *2 acyl side, *3 side chain or, on linkers, in order; H or OH if unused. Where a SMILES comes first, the peptide text is derived from it. [ ]: non-standard residue; d: D form. The star is where a group is joined. Pentenoic(2E,4S-NH2) = C[C@@H](/C=C/C(=O)[*:2])N[*:1]; X1 = CC[C@H](C)[C@@H](C(=O)*)N(C)C; NHBn = c1ccc(CN*)cc1

Assays:
Falcipain 2 [1] = target: T1, Falcipain 2 (Plasmodium falciparum, UniProt Q9N6S8); experiment: Inhibition of Plasmodium falciparum FP2 using Z-Phe-Arg-AMC as substrate incubated for 30 mins prior to substrate addition measured after 30 mins by fluorescence assay
T1 sequence (Q9N6S8 whole entry): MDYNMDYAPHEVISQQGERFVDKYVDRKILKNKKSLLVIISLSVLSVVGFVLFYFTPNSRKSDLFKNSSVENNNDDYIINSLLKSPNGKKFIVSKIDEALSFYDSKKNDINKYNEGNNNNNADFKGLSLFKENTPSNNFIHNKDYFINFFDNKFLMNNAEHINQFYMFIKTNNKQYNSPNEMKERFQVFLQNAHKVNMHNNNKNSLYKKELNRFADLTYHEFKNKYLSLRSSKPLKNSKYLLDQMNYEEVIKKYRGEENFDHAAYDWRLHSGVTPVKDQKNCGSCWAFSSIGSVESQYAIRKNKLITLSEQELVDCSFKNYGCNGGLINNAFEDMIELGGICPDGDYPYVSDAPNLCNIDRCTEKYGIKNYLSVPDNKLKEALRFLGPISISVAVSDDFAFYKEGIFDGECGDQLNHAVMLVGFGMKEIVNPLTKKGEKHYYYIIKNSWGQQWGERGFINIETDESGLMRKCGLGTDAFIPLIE
Method in brief: (§1)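 The assay read enzyme activity with a fluorescence-based kinetic method and reported IC50 in nM. Values are means with standard error of the mean from three experiments.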

[2] = Inhibition of Plasmodium falciparum FP3 using Z-Phe-Arg-AMC as substrate incubated for 30 mins prior to substrate addition measured after 30 mins by fluorescence assay; method in brief: as §1
Plasmodium falciparum [3] = experiment: Antiplasmodial activity against chloroquine-sensitive Plasmodium falciparum 3D7 infected in human erythrocytes by [3H]-hypoxanthine incorporation assay; type: functional, organism-based
Method in brief: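 IC50 against the chloroquine-sensitive 3D7 strain was measured by [3H]-hypoxanthine incorporation in cultured parasites. Values are means with standard error of the mean from three experiments.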

Plasmodium falciparum [4] = experiment: Antiplasmodial activity against Plasmodium falciparum 3D7 trophozoite stage assessed as swollen food vacuole after 3 days by Giemsa staining-based assay; type: functional, organism-based
Plasmodium falciparum [5] = experiment: Antiplasmodial activity against multidrug-resistant Plasmodium falciparum Dd2 infected in human erythrocytes by [3H]-hypoxanthine incorporation assay; type: functional, organism-based
Method in brief: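 Chloroquine-resistant P. falciparum Dd2 strain; IC50 reported with standard error of the mean from three experiments.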

[6] = Cytotoxicity against […] cells assessed as cell viability by AlamarBlue assay; type: cell-based; settings: Homo sapiens
Plasmodium falciparum [7] = experiment: Inhibition of Plasmodium falciparum AP-M1
Plasmodium falciparum [8] = experiment: Inhibition of Plasmodium falciparum AP-M17
Plasmodium falciparum [9] = experiment: Inhibition of Plasmodium falciparum AP-M18
[10] = target: Procathepsin L (Homo sapiens) (UniProt P07711); experiment: Inhibition of human cathepsin L expressed in Pichia pastoris using N-Cbz-Phe-Arg-7-amino-4-methylcoumarin as substrate incubated for 90 mins prior to substrate addition measured after 30 mins by fluorescence assay
Chain of Procathepsin L (Homo sapiens) (P07711 114-333 limits assumed): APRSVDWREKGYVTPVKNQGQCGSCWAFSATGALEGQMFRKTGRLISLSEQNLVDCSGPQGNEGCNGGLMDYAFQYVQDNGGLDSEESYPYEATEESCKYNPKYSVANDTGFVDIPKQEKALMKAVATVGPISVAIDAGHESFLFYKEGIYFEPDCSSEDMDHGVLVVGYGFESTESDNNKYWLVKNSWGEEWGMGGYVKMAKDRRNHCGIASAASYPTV

Plasmodium falciparum [11] = experiment: Antiplasmodial activity against Plasmodium falciparum 3D7 trophozoite stage assessed as swollen food vacuole at <5 nM after 3 days by Giemsa staining-based assay; type: functional, organism-based
Plasmodium falciparum [12] = experiment: Antiplasmodial activity against Plasmodium falciparum 3D7; type: functional, organism-based
Method in brief: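 Chloroquine-sensitive P. falciparum 3D7 cultures; growth inhibition read out as [3H]-hypoxanthine incorporation; IC50 reported with standard error of the mean from three experiments.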

[13] = Inhibition of FP1 in Plasmodium falciparum trophozoite stage after 1 hr by SDS-PAGE analysis
Falcipain 2 [14] = target: T1, Falcipain 2; experiment: Inhibition of FP2 in Plasmodium falciparum trophozoite stage after 1 hr by SDS-PAGE analysis
Falcipain 2 [15] = target: T1, Falcipain 2; experiment: Inhibition of FP2' in Plasmodium falciparum trophozoite stage after 1 hr by SDS-PAGE analysis
[16] = Inhibition of FP3 in Plasmodium falciparum trophozoite stage after 1 hr by SDS-PAGE analysis

| SMILES | IC50 (Falcipain 2 [1]) | IC50 [2] | IC50 (Plasmodium falciparum [3]) | Activity (Plasmodium falciparum [4]) | IC50 (Plasmodium falciparum [5]) | IC50 [6] | INH (Plasmodium falciparum [7]) | INH (Plasmodium falciparum [8]) | INH (Plasmodium falciparum [9]) | inhibition [10] | Activity (Plasmodium falciparum [11]) | IC50 (Plasmodium falciparum [12]) | IC50 [13] | IC50 (Falcipain 2 [14]) | IC50 (Falcipain 2 [15]) | IC50 [16] |
| --- | --- | --- | --- | --- | --- | --- | --- | --- | --- | --- | --- | --- | --- | --- | --- | --- |
| CC[C@H](C)[C@@H](C(=O)N[C@@H](CC(C)C)C(=O)N[C@@H](CC(C)C)C(=O)N[C@@H](C)/C=C/C(=O)N[C@@H](C)C(=O)N1C[C@@H](O)C[C@H]1C(=O)OC)N(C)C | 7700 nM | > 50000 nM | 1900 nM | Active |  |  |  |  |  |  |  |  |  |  |  |  |
| CC[C@H](C)[C@@H](C(=O)N[C@@H](CC(C)C)C(=O)N[C@@H](CC(C)C)C(=O)N[C@H](C(=O)N[C@@H](C)/C=C/C(=O)N[C@@H](C)C(=O)N1C[C@@H](O)C[C@H]1C(=O)OC)C(C)C)N(C)C | > 50000 nM | > 50000 nM | > 50000 nM | Active |  |  |  |  |  |  |  |  |  |  |  |  |
| COC1=CC(=O)N(C(=O)CC[C@H](C)NC(=O)[C@H](CC(C)C)NC(=O)[C@H](CC(C)C)NC(=O)[C@H](C(C)C)N(C)C)[C@H]1C | 3710 nM | > 50000 nM | 4380 nM | inactive |  |  |  |  |  |  |  |  |  |  |  |  |
| CO[C@H]1CC(=O)N(C(=O)CC[C@H](C)NC(=O)[C@H](CC(C)C)NC(=O)[C@H](CC(C)C)NC(=O)[C@H](C(C)C)N(C)C)[C@H]1C | > 50000 nM | > 50000 nM | > 50000 nM | inactive |  |  |  |  |  |  |  |  |  |  |  |  |
| CO[C@H]1CC(=O)N(C(=O)/C=C/[C@H](C)NC(=O)[C@H](CC(C)C)NC(=O)[C@H](CC(C)C)NC(=O)[C@H](C(C)C)N(C)C)[C@H]1C | 2.81 nM | 163 nM | 210 nM | Active |  |  |  |  |  |  |  |  |  |  |  |  |
| CC[C@H](C)[C@@H](C(=O)N[C@@H](CC(C)C)C(=O)N[C@@H](CC(C)C)C(=O)N[C@H](C(=O)N[C@@H](C)/C=C/C(=O)N[C@@H](C)C(=O)NCc1ccccc1)C(C)C)N(C)C (X1-LLV[Pentenoic(2E,4S-NH2)]A-NHBn) | > 50000 nM | > 50000 nM | > 50000 nM | Active |  |  |  |  |  |  |  |  |  |  |  |  |
| COC1=CC(=O)N(C(=O)/C=C/[C@H](C)NC(=O)[C@H](CC(C)C)NC(=O)[C@H](CC(C)C)NC(=O)[C@H](C(C)C)N(C)C)[C@H]1Cc1ccc(O)cc1 | 5.25 nM | 81.4 nM | 20 nM |  | 67 nM | 18900 nM | > 10 µM | > 10 µM | > 10 µM | Active | Active |  |  |  |  |  |
| CC[C@H](C)[C@@H](C(=O)N[C@@H](CC(C)C)C(=O)N[C@@H](CC(C)C)C(=O)N[C@@H](C)/C=C/C(=O)N[C@@H](C)C(=O)NCc1ccccc1)N(C)C | 10500 nM | > 25000 nM | 540 nM | Active | 421 nM | > 50000 nM | > 10 µM | > 10 µM | > 10 µM | Active |  |  |  |  |  |  |
| CC(C)C[C@H](NC(=O)[C@H](CC(C)C)NC(=O)[C@H](C(C)C)N(C)C)C(=O)N[C@@H](C)/C=C/C(=O)N[C@@H](C)C(=O)NCc1ccccc1 | 11500 nM | > 25000 nM | 320 nM | Active | 378 nM | > 50000 nM | > 10 µM | > 10 µM | > 10 µM | Active |  |  |  |  |  |  |
| COC1=CC(=O)N(C(=O)/C=C/[C@H](C)NC(=O)[C@H](CC(C)C)NC(=O)[C@H](CC(C)C)NC(=O)[C@H](C(C)C)N(C)C)[C@H]1C(C)C | 9.52 nM | 131 nM | 16.6 nM |  | 165 nM | 9650 nM | > 10 µM | > 10 µM | > 10 µM | Active | Active |  |  |  |  |  |
| COC1=CC(=O)N(C(=O)/C=C/[C@H](C)NC(=O)[C@H](CC(C)C)NC(=O)[C@H](CC(C)C)NC(=O)[C@H](C(C)C)N(C)C)C1 | 24.8 nM | 225 nM | 57.3 nM |  | 419 nM | 16300 nM | > 10 µM | > 10 µM | > 10 µM | Active | Active |  |  |  |  |  |
| CC(C)C[C@H](NC(=O)[C@H](CC(C)C)NC(=O)[C@@H](C(C)C)N(C)C)C(=O)N[C@@H](C)/C=C/C(=O)N[C@@H](C)C(=O)NCc1ccccc1 | 3400 nM | > 25000 nM | 5400 nM | Active | 170 nM | > 50000 nM | > 10 µM | > 10 µM | > 10 µM | Active |  |  |  |  |  |  |
| COC1=CC(=O)N(C(=O)/C=C/[C@H](C)NC(=O)[C@H](CC(C)C)NC(=O)[C@H](CC(C)C)NC(=O)[C@H](C(C)C)N(C)C)[C@H]1Cc1c[nH]c2ccccc12 | 12 nM | 66.7 nM | 9.7 nM |  | 29 nM | 8500 nM | > 10 µM | > 10 µM | > 10 µM | Active | Active |  |  |  |  |  |
| COC1=CC(=O)N(C(=O)/C=C/[C@H](C)NC(=O)[C@H](CC(C)C)NC(=O)[C@H](CC(C)C)NC(=O)[C@H](C(C)C)N(C)C)[C@H]1C | 6.78 nM | 292 nM | 89.3 nM | Active | 302 nM | 14200 nM | > 10 µM | > 10 µM | > 10 µM | Active |  |  |  |  |  |  |
| CC(C)C[C@H](NC(=O)[C@H](CC(C)C)NC(=O)[C@H](C(C)C)N(C)C)C(=O)N[C@@H](C)/C=C/C(=O)N1C(=O)C=C(OCc2ccccc2)[C@@H]1C(C)C | 6.86 nM | 182 nM | 62 nM |  |  |  |  |  |  |  | Active |  |  |  |  |  |
| CC(C)C[C@H](NC(=O)[C@H](CC(C)C)NC(=O)[C@H](C(C)C)N(C)C)C(=O)N[C@@H](C)/C=C/C(=O)N[C@@H](C)C(=O)Nc1nccs1 | 2500 nM | 34000 nM | 1100 nM | Active |  |  |  |  |  |  |  |  |  |  |  |  |
| CC(C)C[C@H](NC(=O)[C@H](CC(C)C)NC(=O)[C@@H]1CCCN1C)C(=O)N[C@@H](C)/C=C/C(=O)N[C@@H](C)C(=O)NCc1ccccc1 | 6000 nM | 46000 nM | 6600 nM | Active |  |  |  |  |  |  |  |  |  |  |  |  |
| CC[C@H](C)[C@@H](C(=O)O[C@@H](CC(C)C)C(=O)N[C@@H](CC(C)C)C(=O)N[C@@H](C)/C=C/C(=O)N1C(=O)C=C(OC)[C@@H]1C)N(C)C [GALLINAMIDE A] |  |  |  |  |  |  |  |  |  |  |  | 50 nM | 140 nM | 8.5 nM | 8.5 nM | 22 nM |
| CC(C)C[C@H](NC(=O)[C@H](CC(C)C)NC(=O)[C@H](C(C)C)N(C)C)C(=O)N[C@@H](C)/C=C/C(=O)N1CC(OCc2ccccc2)=CC1=O | 9.59 nM | 196 nM | 96 nM |  |  |  |  |  |  |  | Active |  |  |  |  |  |
